Here are results for three molecules from publication PMC4467237 (Clinical Pharmacology in Drug Development, 2014).

SMILES strings stand for the structures. Entries after “also recorded” stand apart in the source; their conditions may differ. Read-outs that look alike come from different tables or passages of the source. Marks after values point to notes of the source that are not given here.

The nature of one data set: Safety assessments. It counts as in vivo, human. An outline of the steps: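 Healthy adults in a randomized two-sequence crossover with a 14-day washout. Each period gave an oral 400 mg interacting drug or placebo once daily for 18 days, plus a single oral 5 mg test compound on day 5 after a 10-h fast. AEs checked daily, graded mild/moderate/severe and for causality, coded in MedDRA v14.0. Vital signs taken before PK draws. Labs, 12-lead ECG and physical exam at baseline, predose and discharge. Summarized descriptively in dosed subjects with ≥1 postdose assessment.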

Data set [1] is classed as in vivo, human. As to conditions: for AUC(0-t) / AUC(0-inf) / Tmax / half-life: human, plasma, oral.
For data set [2] the following is noted: healthy volunteers, cited from earlier work.
The test system of another data set is CYP3A4. The note with it: lenvatinib 0.1–10 µg/mL, human liver microsomes and human recombinant CYPs; ref Eisai data on file; cited from earlier work. A general note: Microsomes from liver hold many membrane-bound enzymes, among them those of drug oxidation.
For data set [3] the following is noted: single agent, Phase I and II studies; cited from earlier work.
For data set [4] the following is noted: human; cited from earlier work.
The conditions of data set [5]: cited from earlier work.
Setting [6] is: 5 mg lenvatinib + ketoconazole 400 mg/day [B], n = 16.
Where [7] appears, read: 5 mg lenvatinib + placebo [A], n = 16.
Setting [8] is: 5 mg, arithmetic mean (SD), 5 mg lenvatinib + placebo [A], n = 16.
Setting [9] is: 5 mg, geometric mean (%CV), 5 mg lenvatinib + placebo [A], n = 16.
[10] abbreviates: arithmetic mean (SD), 5 mg lenvatinib + ketoconazole 400 mg/day [B], n = 16.
[11] abbreviates: geometric mean (%CV), 5 mg lenvatinib + ketoconazole 400 mg/day [B], n = 16.

The term AUC(0-t) denotes exposure summed from dosing to a finite time, without extrapolation to infinity. As usually defined, the AUC(0-inf) is the area under the concentration-time curve extrapolated to infinity. As a reminder, the Tmax is the time at which the peak concentration occurs. In general, half-life refers to how long it takes for the measured level to halve. On to `COc1cc2nccc(Oc3ccc(NC(=O)NC4CC4)c(Cl)c3)c2cc1C(N)=O` [Lenvatinib], for which the “Subjects reporting treatment-emergent AEs” value in “Safety assessments” (following ketoconazole with lenvatinib, 18 subjects) was found to be 44%; in the data set “Safety assessments” (following placebo with lenvatinib, 17 subjects) it was 59%; in the data set “Safety assessments” (overall, both treatments, N = 18), 72%. The ECG results in the data set “Safety assessments” (overall, both treatments) was “either normal or considered not clinically significant”. The “Serious TEAEs” value in the data set “Safety assessments” (overall, both treatments) is recorded as “No serious TEAEs were reported”. Besides, the “Subjects with treatment-related TEAEs” value in “Safety assessments” (overall, both treatments) came out at 22%. For the same molecule, the Hypertension entry in “Safety assessments” (single-dose lenvatinib 5 mg alone or with ketoconazole, healthy subjects) is “not observed”. Besides, the “CL/F, arithmetic mean (SD)” value in data set [1] (setting [6]) is listed as 7.70 (1.49) L/h; in data set [1] (setting [7]), 8.78 (1.40) L/h. In addition, the “tlag, arithmetic mean (SD)” value in data set [1] (setting [6]) was 0.06 (0.17) ^e h; in data set [1] (setting [7]) it was 0.16 (0.24) ^b h. Moreover, the “Increase in Cmax with ketoconazole versus placebo” value in data set [1] (5 mg lenvatinib, ketoconazole 400 mg/day) is on record as 19%. For the same molecule, in data set [1] (across all subjects), the “Percent extrapolation of AUC0–∞” value is listed as less than 4%. For the same molecule, the “Median time at which Cmax was achieved” value in data set [1] (both treatment conditions (placebo or ketoconazole)) stood at 3 h. The AUC(0-t) in data set [1] (setting [8]) stood at 571 ng·h/mL; in data set [1] (setting [9]) it was 564 ng·h/mL; in data set [1] (setting [10]), 661 ng·h/mL; in data set [1] (setting [11]) it was 647 ng·h/mL. Besides, the AUC(0-inf) in data set [1] (setting [8]) came out at 584 ng·h/mL; in data set [1] (setting [9]), 577 ng·h/mL; in data set [1] (setting [10]), 676 ng·h/mL; in data set [1] (setting [11]), 662 ng·h/mL. For the same molecule, the Tmax in data set [1] (5 mg, tmax median (range), 5 mg lenvatinib + placebo [A]) stood at 3 h; in data set [1] (5 mg, tmax, arithmetic mean (SD), 5 mg lenvatinib + placebo [A], n = 16), 3.13 h; in data set [1] (tmax median (range), 5 mg lenvatinib + ketoconazole [B]) it was 3 h; in data set [1] (tmax, arithmetic mean (SD), 5 mg lenvatinib + ketoconazole 400 mg/day [B], n = 16), 2.56 h. For the same molecule, the half-life is 29 h in data set [1] (5 mg, t½ median (range), 5 mg lenvatinib + placebo [A]); 29.2 h in data set [1] (t½ median (range), 5 mg lenvatinib + ketoconazole [B]); 28.3 h in data set [1] (t½, arithmetic mean (SD), 5 mg lenvatinib + ketoconazole 400 mg/day [B], n = 16). Besides, in data set [1] (versus placebo), the “Decrease in apparent mean clearance in the ketoconazole treatment group” value is listed as approximately 12%. For the same molecule, the “Difference in tmax, t½ or tlag between the two treatments” value in data set [1] (visual assessment, ketoconazole versus placebo) is “No changes; also recorded: no difference”. The Median tmax in data set [2] (range 1–4 hours) was 2 h. In data set [2] (range 11–57 hours), the “Mean t½” value was 27.6 h. Also, in data set [2], the “AUC0–∞” value was 1409 ng·h/mL. Besides, in data set [2], the “Mean Cmax” value is on record as 144.5 ng/mL. The “Share of CYP3A4 in the CYP-mediated metabolism of lenvatinib” value in the data set with CYP3A4 is reported as more than 80%. In addition, the Maximum tolerated dose in data set [3] is reported as 25 mg/day. Also, in data set [4], the “Renal clearance as contributor to oral clearance” value is 1–2%. Moreover, the “Terminal exponential half-life (t½,z)” value in data set [4] was approximately 28 h.

`Cc1ccc(NC(=O)c2ccc(CN3CCN(C)CC3)cc2)cc1Nc1nccc(-c2cccnc2)n1` [imatinib]: in data set [5] (imatinib), the “Increase in AUC with ketoconazole coadministration” value is on record as 40%.

Turning to `Cc1cn(-c2cc(NC(=O)c3ccc(C)c(Nc4nccc(-c5cccnc5)n4)c3)cc(C(F)(F)F)c2)cn1` [nilotinib], in data set [5] (nilotinib), the “Increase in AUC with ketoconazole coadministration” value was “more than 200%” and the “Increase in Cmax with ketoconazole coadministration” value is on record as 84%.
